Measured values as given in ChEMBL document CHEMBL4364254 (J Med Chem, 2019).

Assays:
[1] = molecular target: Tyrosine-protein kinase Lck (Homo sapiens, UniProt P06239); assay: Activity at recombinant human LCK using Ulight-Poly GAT[EAY(1:1:1)]n as substrate measured after 10 mins by LANCE assay
[2] = molecular target: Muscarinic acetylcholine receptor M3 (Homo sapiens, UniProt P20309); assay: Displacement of [3H]4-DAMP from recombinant human M3 receptor after 60 mins by scintillation counting analysis
[3] = molecular target: 5-hydroxytryptamine receptor 2B (Homo sapiens, UniProt P41595); assay: Displacement of [125I](+/-)DOI from recombinant human 5HT2B receptor after 60 mins by scintillation counting analysis
[4] = molecular target: GABA-A receptor; anion channel; assay: Displacement of [3H]flunitrazepam from rat brain GABAA ion channel after 60 mins by scintillation counting analysis
[5] = molecular target: Androgen receptor (Homo sapiens, UniProt P10275); assay: Displacement of [3H]methyltrienolone from recombinant human AR after 1440 mins by scintillation counting analysis
[6] = Half life in Sprague-Dawley rat plasma at 1 mg/kg, po by LC-MS/MS analysis; format: ADME, organism-based
[7] = molecular target: 3',5'-cyclic-AMP phosphodiesterase 4D (Homo sapiens, UniProt Q08499); assay: Activity at human recombinant PDE4D2 using [3H]cAMP as substrate measured after 20 mins by scintillation counting analysis
[8] = molecular target: Mu-type opioid receptor (Homo sapiens, UniProt P35372); assay: Displacement of [3H]DAMGO from recombinant human MOR after 120 mins by scintillation counting analysis
[9] = molecular target: Prostaglandin G/H synthase 1 (Homo sapiens, UniProt P23219); assay: Activity at human recombinant COX1 using arachidonic acid as substrate measured after 3 mins by ADHP reagent based fluorescence assay
[10] = molecular target: Cytochrome P450 2B6 (Homo sapiens, UniProt P20813); assay: Induction of CYP2B6 in human HepaRG cells at 10 uM measured after 24 hrs by qRT-PCR analysis relative to phenobarbital; format: ADME, cell-based; conditions: hepatocytes
In short: (§1)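 Cryopreserved HepaRG cells were plated on collagen I in Williams' E medium with GlutaMAX. On day 4 they were treated with 10 μM compound in serum-free induction medium for 24 h at 37 °C; the vehicle was 1% DMSO. Positive controls were omeprazole 50 μM (CYP1A2), phenobarbital 1 mM (CYP2B6) and rifampicin 10 μM (CYP3A4). mRNA was read by TaqMan qPCR with GAPDH as reference, using ΔΔCt, and expressed as % of the positive control.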

[11] = molecular target: Sodium-dependent dopamine transporter (Homo sapiens, UniProt Q01959); assay: Displacement of [3H]BTCP from recombinant human dopamine transporter after 120 mins by scintillation counting analysis
[12] = molecular target: Histamine H2 receptor (Homo sapiens, UniProt P25021); assay: Displacement of [125I]APT from recombinant human H2 receptor after 120 mins by scintillation counting analysis
[13] = molecular target: Beta-1 adrenergic receptor (Homo sapiens, UniProt P08588); assay: Displacement of [3H](-)CGP12177 from recombinant human beta1 adrenergic receptor after 60 mins by scintillation counting analysis
[14] = molecular target: Cytochrome P450 3A4 (Homo sapiens, UniProt P08684); assay: Induction of CYP3A4 in human HepaRG cells at 10 uM measured after 24 hrs by qRT-PCR analysis relative to rifampicin; format: ADME, cell-based; conditions: hepatocytes
In short: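 Cryopreserved HepaRG cells were plated on collagen I in Williams' E medium with GlutaMAX. Positive controls were omeprazole 50 μM (CYP1A2), phenobarbital 1 mM (CYP2B6) and rifampicin 10 μM (CYP3A4). mRNA was read by TaqMan qPCR with GAPDH as reference, using ΔΔCt, and expressed as % of the positive control.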

[15] = molecular target: Prostaglandin G/H synthase 2 (Homo sapiens, UniProt P35354); assay: Activity at human recombinant COX2 using arachidonic acid as substrate measured after 5 mins by ADHP reagent based fluorescence assay
[16] = molecular target: Cytochrome P450 1A2 (Homo sapiens, UniProt P05177); assay: Induction of CYP1A2 in human HepaRG cells at 10 uM measured after 24 hrs by qRT-PCR analysis relative to omeprazole; format: ADME, cell-based; conditions: hepatocytes; in short: as §1
[17] = Cmax in C57BL6 mouse plasma at 0.3 mg/kg, po measured at 2 hrs post dose by LC-MS/MS analysis; format: ADME, organism-based; parameters: dose 0.3 mg/kg, route oral
In short: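 Female C57BL6 mice, 8 weeks old, received a single oral dose of 0.3 mg/kg in 1% NMP/0.3% Tween 80 in 0.5% Na-CMC. […] Maximum observed concentrations are reported; plasma clearance and half-life come from PK analysis.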

[18] = molecular target: Delta-type opioid receptor (Homo sapiens, UniProt P41143); assay: Displacement of [3H]DADLE from recombinant human DOR after 60 mins by scintillation counting analysis
[19] = molecular target: D(1A) dopamine receptor (Homo sapiens, UniProt P21728); assay: Displacement of [3H]SCH23390 from recombinant human D1 receptor after 60 mins by scintillation counting analysis
[20] = molecular target: Alpha-1A adrenergic receptor (Homo sapiens, UniProt P35348); assay: Displacement of [3H]prazosin from recombinant human alpha 1A adrenoceptor after 60 mins by scintillation counting analysis
Alpha-1A adrenergic receptor, sequence (P35348 whole entry): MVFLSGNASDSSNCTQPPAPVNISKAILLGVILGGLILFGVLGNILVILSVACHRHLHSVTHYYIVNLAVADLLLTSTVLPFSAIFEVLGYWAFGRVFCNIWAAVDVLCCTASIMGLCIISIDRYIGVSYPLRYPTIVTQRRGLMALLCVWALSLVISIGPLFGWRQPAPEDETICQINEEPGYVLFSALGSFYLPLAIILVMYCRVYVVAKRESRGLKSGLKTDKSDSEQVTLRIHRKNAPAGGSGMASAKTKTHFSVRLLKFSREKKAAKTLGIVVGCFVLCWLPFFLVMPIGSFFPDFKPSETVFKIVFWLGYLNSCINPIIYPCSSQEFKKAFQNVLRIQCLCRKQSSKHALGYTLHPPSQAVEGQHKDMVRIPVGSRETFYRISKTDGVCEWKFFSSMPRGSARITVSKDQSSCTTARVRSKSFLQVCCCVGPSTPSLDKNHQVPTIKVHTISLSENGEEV

Histamine H2 receptor, sequence (P25021 whole entry): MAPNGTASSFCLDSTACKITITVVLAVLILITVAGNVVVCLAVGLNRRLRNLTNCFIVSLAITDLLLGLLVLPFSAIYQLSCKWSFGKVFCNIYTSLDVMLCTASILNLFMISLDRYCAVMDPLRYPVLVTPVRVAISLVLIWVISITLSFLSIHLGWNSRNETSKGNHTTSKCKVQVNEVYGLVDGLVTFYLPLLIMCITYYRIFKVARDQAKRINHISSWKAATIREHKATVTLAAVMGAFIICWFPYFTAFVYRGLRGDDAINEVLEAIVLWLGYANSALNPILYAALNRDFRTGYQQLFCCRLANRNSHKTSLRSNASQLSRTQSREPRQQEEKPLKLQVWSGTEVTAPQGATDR
Tyrosine-protein kinase Lck, sequence (P06239 whole entry): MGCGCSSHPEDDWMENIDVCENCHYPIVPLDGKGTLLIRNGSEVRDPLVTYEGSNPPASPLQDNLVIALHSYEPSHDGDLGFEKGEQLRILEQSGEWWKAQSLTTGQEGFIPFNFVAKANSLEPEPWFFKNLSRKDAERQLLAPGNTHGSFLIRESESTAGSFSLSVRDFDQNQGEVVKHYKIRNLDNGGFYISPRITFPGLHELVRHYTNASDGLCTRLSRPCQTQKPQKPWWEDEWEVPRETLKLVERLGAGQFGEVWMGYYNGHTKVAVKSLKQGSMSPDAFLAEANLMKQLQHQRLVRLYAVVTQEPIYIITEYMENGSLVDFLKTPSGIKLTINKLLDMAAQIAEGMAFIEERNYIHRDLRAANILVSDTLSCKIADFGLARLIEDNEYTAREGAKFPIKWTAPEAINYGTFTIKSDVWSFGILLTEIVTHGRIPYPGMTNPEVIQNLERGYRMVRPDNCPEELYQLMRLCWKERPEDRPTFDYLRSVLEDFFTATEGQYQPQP
3',5'-cyclic-AMP phosphodiesterase 4D, sequence (Q08499 whole entry): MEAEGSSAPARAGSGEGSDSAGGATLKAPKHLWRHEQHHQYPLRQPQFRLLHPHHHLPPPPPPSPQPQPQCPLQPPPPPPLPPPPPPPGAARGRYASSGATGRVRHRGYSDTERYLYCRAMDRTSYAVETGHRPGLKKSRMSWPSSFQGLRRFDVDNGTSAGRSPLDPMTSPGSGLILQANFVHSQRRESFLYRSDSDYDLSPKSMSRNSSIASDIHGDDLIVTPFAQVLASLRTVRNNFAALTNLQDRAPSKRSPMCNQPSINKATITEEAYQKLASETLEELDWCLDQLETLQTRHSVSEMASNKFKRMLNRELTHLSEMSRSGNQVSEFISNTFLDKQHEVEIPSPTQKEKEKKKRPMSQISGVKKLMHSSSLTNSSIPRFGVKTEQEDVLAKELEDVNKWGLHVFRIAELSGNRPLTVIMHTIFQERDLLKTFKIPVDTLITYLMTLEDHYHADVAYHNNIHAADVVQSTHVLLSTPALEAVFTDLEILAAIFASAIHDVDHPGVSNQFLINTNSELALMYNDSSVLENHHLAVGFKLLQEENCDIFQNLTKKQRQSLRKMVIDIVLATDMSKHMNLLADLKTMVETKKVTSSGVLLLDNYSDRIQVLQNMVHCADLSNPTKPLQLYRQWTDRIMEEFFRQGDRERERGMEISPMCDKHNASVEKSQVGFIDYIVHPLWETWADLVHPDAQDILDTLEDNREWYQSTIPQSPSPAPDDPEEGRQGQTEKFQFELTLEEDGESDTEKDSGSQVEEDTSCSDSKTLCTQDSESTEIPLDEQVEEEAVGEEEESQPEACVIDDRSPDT
5-hydroxytryptamine receptor 2B, sequence (P41595 whole entry): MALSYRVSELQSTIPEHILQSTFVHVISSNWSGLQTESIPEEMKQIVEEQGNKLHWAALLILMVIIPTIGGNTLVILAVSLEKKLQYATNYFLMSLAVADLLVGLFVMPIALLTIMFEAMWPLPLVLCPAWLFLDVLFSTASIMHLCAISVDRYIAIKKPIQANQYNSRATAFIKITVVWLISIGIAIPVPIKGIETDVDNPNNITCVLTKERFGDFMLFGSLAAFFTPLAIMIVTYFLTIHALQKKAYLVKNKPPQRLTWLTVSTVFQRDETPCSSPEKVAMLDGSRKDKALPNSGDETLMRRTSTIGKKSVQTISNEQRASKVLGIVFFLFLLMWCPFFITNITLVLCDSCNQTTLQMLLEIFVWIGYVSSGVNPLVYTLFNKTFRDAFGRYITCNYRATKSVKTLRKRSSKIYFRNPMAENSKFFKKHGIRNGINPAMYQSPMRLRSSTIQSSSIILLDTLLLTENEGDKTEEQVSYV
Prostaglandin G/H synthase 1, sequence (P23219 whole entry): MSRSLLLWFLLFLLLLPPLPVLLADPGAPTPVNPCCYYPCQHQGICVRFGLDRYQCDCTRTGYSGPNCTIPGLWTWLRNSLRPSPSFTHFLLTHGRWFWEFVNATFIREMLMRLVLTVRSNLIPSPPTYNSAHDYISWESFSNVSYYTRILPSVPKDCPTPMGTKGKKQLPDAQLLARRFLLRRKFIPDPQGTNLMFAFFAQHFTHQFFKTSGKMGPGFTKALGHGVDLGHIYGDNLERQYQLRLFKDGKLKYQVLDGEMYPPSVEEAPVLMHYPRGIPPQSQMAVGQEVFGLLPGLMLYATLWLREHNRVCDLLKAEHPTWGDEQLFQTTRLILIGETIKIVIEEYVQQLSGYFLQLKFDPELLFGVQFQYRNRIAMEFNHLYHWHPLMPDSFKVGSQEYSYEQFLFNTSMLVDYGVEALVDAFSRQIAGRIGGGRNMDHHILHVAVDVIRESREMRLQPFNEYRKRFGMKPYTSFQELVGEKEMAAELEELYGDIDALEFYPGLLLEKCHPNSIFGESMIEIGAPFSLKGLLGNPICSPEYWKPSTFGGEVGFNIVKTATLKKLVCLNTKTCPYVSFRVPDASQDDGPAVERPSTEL
D(1A) dopamine receptor, sequence (P21728 whole entry): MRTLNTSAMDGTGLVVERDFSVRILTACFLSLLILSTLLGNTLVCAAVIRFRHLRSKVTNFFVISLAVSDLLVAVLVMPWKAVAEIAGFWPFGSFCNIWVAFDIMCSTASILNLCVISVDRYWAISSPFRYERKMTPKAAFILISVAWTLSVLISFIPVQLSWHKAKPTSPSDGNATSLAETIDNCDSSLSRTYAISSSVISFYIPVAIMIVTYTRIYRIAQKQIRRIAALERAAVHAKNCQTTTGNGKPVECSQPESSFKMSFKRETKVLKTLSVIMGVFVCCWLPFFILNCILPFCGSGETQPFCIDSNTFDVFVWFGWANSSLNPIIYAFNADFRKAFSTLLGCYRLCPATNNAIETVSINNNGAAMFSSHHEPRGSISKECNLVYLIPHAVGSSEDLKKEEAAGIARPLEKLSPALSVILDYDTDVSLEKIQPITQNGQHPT
Muscarinic acetylcholine receptor M3, sequence (P20309 whole entry): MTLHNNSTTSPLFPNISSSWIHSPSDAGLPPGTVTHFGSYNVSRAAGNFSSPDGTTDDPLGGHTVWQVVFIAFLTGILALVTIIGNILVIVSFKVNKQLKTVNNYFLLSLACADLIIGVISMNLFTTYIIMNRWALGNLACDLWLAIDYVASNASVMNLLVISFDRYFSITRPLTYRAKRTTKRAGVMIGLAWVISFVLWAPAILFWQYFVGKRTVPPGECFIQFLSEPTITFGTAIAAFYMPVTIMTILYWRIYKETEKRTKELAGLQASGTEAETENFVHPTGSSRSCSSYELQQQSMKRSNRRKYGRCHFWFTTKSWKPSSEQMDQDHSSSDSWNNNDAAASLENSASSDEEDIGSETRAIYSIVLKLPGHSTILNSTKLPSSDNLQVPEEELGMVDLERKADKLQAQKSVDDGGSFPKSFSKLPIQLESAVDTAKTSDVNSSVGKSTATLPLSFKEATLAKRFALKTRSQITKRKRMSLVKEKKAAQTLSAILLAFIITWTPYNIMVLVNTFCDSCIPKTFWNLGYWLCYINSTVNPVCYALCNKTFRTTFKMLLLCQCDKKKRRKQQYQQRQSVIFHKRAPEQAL
Delta-type opioid receptor, sequence (P41143 whole entry): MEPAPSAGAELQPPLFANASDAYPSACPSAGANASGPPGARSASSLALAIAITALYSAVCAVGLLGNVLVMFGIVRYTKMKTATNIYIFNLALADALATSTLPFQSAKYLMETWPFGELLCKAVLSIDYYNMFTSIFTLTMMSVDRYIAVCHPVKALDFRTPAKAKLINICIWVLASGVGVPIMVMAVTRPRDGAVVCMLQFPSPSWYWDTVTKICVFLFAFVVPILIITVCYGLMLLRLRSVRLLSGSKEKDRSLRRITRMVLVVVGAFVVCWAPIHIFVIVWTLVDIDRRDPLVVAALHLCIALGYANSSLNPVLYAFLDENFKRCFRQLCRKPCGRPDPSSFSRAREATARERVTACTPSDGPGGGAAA

For `O=C(Nc1ccc(OC(F)F)nc1)NC1CCN(c2ncnc3c2nc(-c2ccccc2Cl)n3-c2ccc(Cl)cc2)CC1`, the EC50 [1] was greater than 10 µM, the IC50 [1] was greater than 10 µM and the EC50 [2] was greater than 10 µM. The IC50 [2] was greater than 10 µM, the EC50 [3] was greater than 10 µM and the IC50 [3] was greater than 10 µM. For the same molecule, the EC50 [4] was greater than 10 µM, the IC50 [4] was greater than 10 µM and the EC50 [5] was greater than 10 µM. It also gave an IC50 [5] greater than 10 µM, a half-life [6] of 9.9 h and an EC50 [7] greater than 10 µM. It also gave an IC50 [7] greater than 10 µM, an EC50 [8] greater than 10 µM and an IC50 [8] greater than 10 µM. It also gave an EC50 [9] greater than 10 µM, an IC50 [9] greater than 10 µM and an Activity [10] of less than 10%. It also gave an EC50 [11] greater than 10 µM, an IC50 [11] greater than 10 µM and an EC50 [12] greater than 10 µM. For the same molecule, the IC50 [12] was greater than 10 µM, the EC50 [13] was greater than 10 µM and the IC50 [13] was greater than 10 µM. The Activity [14] was less than 10%, the EC50 [15] was greater than 10 µM and the IC50 [15] was greater than 10 µM. It also gave an Activity [16] of less than 1%, a Cmax [17] of 0.94 µg/mL and an EC50 [18] greater than 10 µM. The IC50 [18] was greater than 10 µM, the EC50 [19] was greater than 10 µM and the IC50 [19] was greater than 10 µM. It also gave an EC50 [20] greater than 10 µM and an IC50 [20] greater than 10 µM.
